The record followed here is ChEMBL document CHEMBL1135421, “2-(Anilinomethyl)imidazolines as alpha1 adrenergic receptor agonists: the discovery of alpha1a subtype selective 2'-alkylsulfonyl-substituted analogues” (J Med Chem, 2002).

Assay [1] deals with T1, Alpha-2C adrenergic receptor (Homo sapiens, UniProt P18825).
T1 sequence (P18825 whole entry): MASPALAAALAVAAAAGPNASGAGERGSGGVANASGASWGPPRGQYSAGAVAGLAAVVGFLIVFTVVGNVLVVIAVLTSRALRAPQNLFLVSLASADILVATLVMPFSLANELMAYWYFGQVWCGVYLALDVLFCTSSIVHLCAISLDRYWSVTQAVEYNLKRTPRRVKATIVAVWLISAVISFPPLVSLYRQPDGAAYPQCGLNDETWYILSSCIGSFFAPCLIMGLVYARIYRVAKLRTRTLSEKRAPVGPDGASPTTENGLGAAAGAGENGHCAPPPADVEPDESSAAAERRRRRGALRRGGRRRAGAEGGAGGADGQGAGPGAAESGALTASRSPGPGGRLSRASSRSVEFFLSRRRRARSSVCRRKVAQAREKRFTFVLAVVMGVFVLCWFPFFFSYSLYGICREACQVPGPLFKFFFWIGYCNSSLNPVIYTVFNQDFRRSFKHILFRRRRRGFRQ
As to the kind of experiment: Agonist potency at Alpha-2C adrenergic receptor assayed in CHO cells expressing human Alpha-2C adrenergic receptor. The assay is classed as functional, cell-based.

Assay [2] has as its target T2, Alpha-1A adrenergic receptor (Homo sapiens, UniProt P35348).
T2 sequence (P35348 whole entry): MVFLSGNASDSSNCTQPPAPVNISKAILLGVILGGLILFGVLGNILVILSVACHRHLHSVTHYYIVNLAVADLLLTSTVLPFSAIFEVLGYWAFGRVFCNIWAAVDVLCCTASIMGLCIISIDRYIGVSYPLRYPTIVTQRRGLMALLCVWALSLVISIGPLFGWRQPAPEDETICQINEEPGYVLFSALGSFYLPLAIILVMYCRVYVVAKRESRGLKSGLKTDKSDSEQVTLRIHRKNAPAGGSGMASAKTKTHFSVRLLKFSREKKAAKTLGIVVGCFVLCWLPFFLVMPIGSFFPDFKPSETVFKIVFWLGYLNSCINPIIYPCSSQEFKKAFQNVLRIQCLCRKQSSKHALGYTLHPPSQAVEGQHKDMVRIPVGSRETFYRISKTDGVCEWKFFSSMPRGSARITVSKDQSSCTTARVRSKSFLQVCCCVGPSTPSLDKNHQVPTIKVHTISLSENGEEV
As to the kind of experiment: Affinity to Alpha-1 adrenergic receptor determined by radioligand binding techniques from rat-1 fibroblasts membranes.

Assay [3] concerns the target T3, Alpha-2A adrenergic receptor (Homo sapiens) (UniProt P08913).
T3 sequence (whole entry): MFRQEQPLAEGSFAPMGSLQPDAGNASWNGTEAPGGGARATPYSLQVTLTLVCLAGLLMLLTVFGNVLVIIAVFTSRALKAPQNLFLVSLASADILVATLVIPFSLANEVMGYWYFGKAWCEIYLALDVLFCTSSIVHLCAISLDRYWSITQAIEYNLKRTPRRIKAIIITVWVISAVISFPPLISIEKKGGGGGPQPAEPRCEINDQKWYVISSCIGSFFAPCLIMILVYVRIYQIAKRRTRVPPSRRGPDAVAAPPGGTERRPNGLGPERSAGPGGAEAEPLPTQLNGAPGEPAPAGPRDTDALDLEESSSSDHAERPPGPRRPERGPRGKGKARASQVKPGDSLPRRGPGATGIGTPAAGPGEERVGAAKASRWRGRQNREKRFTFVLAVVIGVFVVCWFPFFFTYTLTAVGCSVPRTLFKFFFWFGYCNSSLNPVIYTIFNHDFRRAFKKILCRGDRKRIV
The experiment in a line: Efficacy as percentage of the maximal effect observed for nonselective agonist UK-14304 in CHO cells expressing human Alpha-2A adrenergic receptor. It is filed as functional, cell-based.

For assay [4], the target named is T4, Alpha-1D adrenergic receptor (Homo sapiens, UniProt P25100).
T4 sequence (P25100 whole entry): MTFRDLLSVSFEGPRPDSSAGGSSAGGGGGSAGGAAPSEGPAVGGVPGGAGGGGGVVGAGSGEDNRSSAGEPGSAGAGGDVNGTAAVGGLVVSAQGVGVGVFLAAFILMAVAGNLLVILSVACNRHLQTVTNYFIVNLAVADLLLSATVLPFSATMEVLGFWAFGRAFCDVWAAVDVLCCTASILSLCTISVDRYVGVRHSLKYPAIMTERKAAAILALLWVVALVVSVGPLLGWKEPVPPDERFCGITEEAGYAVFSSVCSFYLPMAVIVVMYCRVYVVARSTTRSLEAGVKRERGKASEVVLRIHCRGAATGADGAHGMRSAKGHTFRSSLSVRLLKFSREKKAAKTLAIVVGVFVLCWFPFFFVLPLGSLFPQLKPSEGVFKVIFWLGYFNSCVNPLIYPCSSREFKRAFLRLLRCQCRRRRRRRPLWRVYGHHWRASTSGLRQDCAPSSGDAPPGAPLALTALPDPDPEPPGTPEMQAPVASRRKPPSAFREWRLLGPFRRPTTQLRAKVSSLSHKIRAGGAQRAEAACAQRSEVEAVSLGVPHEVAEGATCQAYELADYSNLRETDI
As to the kind of experiment: Agonist potency at Alpha-1D adrenergic receptor assayed in rat-1 fibroblasts expressing human Alpha-1D adrenergic receptor. It is filed as functional. Summed up: (§1)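 Rat-1 fibroblasts expressing human α1a/α1b/α1d, grown in DMEM with 10% heat-inactivated FBS and 0.6 mg/mL G418, plated 6000 cells/well and cultured 48 h at 37 °C. Loaded 2 h at 37 °C with Calcium Green (4 μM), 0.2% pluronic acid and 2.5 mM probenecid in HEPES buffer pH 7.4. FLIPR read at room temperature: 10 s baseline, then 50 s after compound. 11-point curves as % of 40 μM phenylephrine response, top concentration typically 5 μM.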

Assay [5] concerns the target T5, Alpha-1B adrenergic receptor (Homo sapiens, UniProt P35368).
T5 sequence (P35368 whole entry): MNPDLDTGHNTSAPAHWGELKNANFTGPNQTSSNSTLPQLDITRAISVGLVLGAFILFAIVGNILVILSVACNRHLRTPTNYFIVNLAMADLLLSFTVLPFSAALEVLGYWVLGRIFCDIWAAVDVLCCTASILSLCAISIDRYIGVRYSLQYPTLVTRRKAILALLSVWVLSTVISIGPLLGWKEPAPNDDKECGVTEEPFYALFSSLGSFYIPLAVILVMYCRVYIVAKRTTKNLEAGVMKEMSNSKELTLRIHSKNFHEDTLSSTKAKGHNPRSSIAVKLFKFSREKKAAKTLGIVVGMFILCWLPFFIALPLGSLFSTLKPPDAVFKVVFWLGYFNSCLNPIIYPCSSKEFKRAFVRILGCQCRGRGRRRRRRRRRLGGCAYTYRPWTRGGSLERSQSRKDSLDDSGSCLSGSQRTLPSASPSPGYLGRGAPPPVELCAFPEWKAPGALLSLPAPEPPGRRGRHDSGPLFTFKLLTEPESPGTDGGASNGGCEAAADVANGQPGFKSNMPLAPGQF
The experiment in a line: Agonist potency at Alpha-1B adrenergic receptor expressed in rat-1 fibroblasts. The assay is classed as functional.

Assay [6] deals with T6, Alpha-2C adrenergic receptor (Homo sapiens) (UniProt P18825).
T6 sequence (whole entry): T1 sequence (P18825 whole entry)
As to the kind of experiment: Efficacy as percentage of the maximal effect observed for nonselective agonist UK-14304 in CHO cells expressing human Alpha-2C adrenergic receptor. It is filed as functional, cell-based.

The target of assay [7] is T1, Alpha-2C adrenergic receptor. The experiment in a line: Affinity to human Alpha-2C adrenergic receptor determined by radioligand binding techniques from chinese hamster ovary (CHO) cells. The assay is classed as cell-based.
Assay [8] has as its target T4, Alpha-1D adrenergic receptor. The experiment in a line: Affinity to human Alpha-1D adrenergic receptor determined by radioligand binding techniques from rat-1 fibroblasts membranes.
For assay [9], the target named is T7, Alpha-2A adrenergic receptor (Homo sapiens, UniProt P08913).
T7 sequence (P08913 whole entry): T3 sequence (whole entry)
As to the kind of experiment: Affinity to human Alpha-2A adrenergic receptor determined by radioligand binding techniques from chinese hamster ovary (CHO) cells. It is filed as cell-based.

Assay [10] deals with T5, Alpha-1B adrenergic receptor. The experiment in a line: Affinity to human Alpha-1B adrenergic receptor determined by radioligand binding techniques from rat-1 fibroblasts membranes.
For assay [11], the target named is T2, Alpha-1A adrenergic receptor. The experiment in a line: Agonist potency at Alpha-1 adrenergic receptor assayed in rat-1 fibroblasts expressing human Alpha-1 adrenergic receptor. The assay is classed as functional. Summed up:
as §1

The target in assay [12] is T7, Alpha-2A adrenergic receptor. The experiment in a line: Agonist potency at Alpha-2A stably expressed in CHO cells. It is filed as functional, cell-based.
For assay [13], the target named is T8, Alpha-1A adrenergic receptor (Homo sapiens) (UniProt P35348).
T8 sequence (whole entry): T2 sequence (P35348 whole entry)
As to the kind of experiment: Efficacy as % of the maximal effect observed for nonselective agonist phenylephrine in rat-1 fibroblasts expressing human Alpha-1 adrenergic receptor. The assay is classed as functional. In short, it runs like this: as §1

Assay [14] addresses T9, Alpha-2B adrenergic receptor (Homo sapiens, UniProt P18089).
T9 sequence (P18089 whole entry): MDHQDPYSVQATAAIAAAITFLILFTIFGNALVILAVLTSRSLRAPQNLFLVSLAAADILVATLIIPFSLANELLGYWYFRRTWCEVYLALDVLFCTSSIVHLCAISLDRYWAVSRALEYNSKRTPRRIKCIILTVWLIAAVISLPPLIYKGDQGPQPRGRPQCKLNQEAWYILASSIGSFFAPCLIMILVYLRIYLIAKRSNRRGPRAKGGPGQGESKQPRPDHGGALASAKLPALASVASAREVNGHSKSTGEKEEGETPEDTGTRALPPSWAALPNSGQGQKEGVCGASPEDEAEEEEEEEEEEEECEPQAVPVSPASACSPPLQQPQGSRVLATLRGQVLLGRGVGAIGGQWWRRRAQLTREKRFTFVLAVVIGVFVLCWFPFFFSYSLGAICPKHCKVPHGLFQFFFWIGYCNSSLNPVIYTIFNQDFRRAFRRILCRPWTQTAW
The experiment in a line: Affinity to human Alpha-2B adrenergic receptor determined by radioligand binding techniques from chinese hamster ovary (CHO) cells. It is filed as cell-based.

A word on the EC50: it is the concentration at which the effect is half-maximal. A higher EC50 goes with a need for much substance. What is called Ki is a measure of affinity in units of concentration, obtained from inhibition or displacement.

Values joined by “and” are separate entries in the source; they are usually repeats but may differ in a detail not shown here. Identical values can stand only once. Some results are limits rather than exact numbers.

As for `O=S1(=O)CCCc2cccc(NCC3=NCCN3)c21`, the EC50 in assay [1] is 6.31 µM; in assay [4], > 100 µM; in assay [5], > 100 µM; in [11], > 100000 nM; in [12], > 10 µM. Besides, the Ki in assay [2] was 617 nM; in assay [7], 2690 nM; in assay [8], > 15.8 µM; in assay [9], 794 nM; in assay [10], 2.14 µM. In addition, the Max in [3] worked out at 29%; in assay [6], 69%.
In [3], `Cc1cc(C(C)(C)C)c(O)c(C)c1CC1=NCCN1` yielded a Max of 88%.
For `CS(=O)(=O)Nc1ccc(F)c([C@@H](O)CN)c1` [NS-49], the Max in [13] came to 109%; in assay [3], 34%; in [6], 87%. Moreover, the EC50 in assay [1] was 2 µM; in [4], > 100 µM; in assay [5], > 100 µM; in assay [11] it was 158 nM; in assay [12], > 10 µM. Moreover, the Ki in assay [2] was 1120 nM; in [10], 11.2 µM.
On to `COc1ccc(S(C)(=O)=O)c(NCC2=NCCN2)c1`, for which the Max was 102% in [13], 16% in [3] and 49% in assay [6]. Besides, the Ki in assay [2] was 1620 nM; in assay [14], > 6.31 µM; in assay [7], > 5010 nM; in assay [8], 7.59 µM; in assay [9], 3630 nM; in assay [10], 4.57 µM. Besides, the EC50 in [4] is > 100 µM; in [5] it was > 100 µM; in assay [11], 14.1 nM; in [12] it was > 10 µM and 3.31 µM.
